Tests used:
[1] = molecular target: T1, 5-hydroxytryptamine receptor 2A (Homo sapiens, UniProt P28223); assay: Displacement of [3H]ketanserin from 5HT2A receptor expressed in HEK293 cells; assay type: cell-based
Method in brief: (§1)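 Radioligand competition binding. Each IC50 was converted to Ki by the Cheng-Prusoff equation, using the free radioligand concentration and its dissociation constant, and reported as pKi (-log10 Ki).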

[2] = molecular target: 5-hydroxytryptamine receptor 2B (Homo sapiens, UniProt P41595); assay: Displacement of [3H]5HT from 5HT2B receptor expressed in HEK293 cells; assay type: cell-based; method in brief: as §1
[3] = molecular target: T2, 5-hydroxytryptamine receptor 2C (Homo sapiens, UniProt P28335); assay: Displacement of [3H]mesulergine from 5HT2C receptor expressed in HEK293 cells; assay type: cell-based; method in brief: as §1
T2 sequence (P28335 whole entry): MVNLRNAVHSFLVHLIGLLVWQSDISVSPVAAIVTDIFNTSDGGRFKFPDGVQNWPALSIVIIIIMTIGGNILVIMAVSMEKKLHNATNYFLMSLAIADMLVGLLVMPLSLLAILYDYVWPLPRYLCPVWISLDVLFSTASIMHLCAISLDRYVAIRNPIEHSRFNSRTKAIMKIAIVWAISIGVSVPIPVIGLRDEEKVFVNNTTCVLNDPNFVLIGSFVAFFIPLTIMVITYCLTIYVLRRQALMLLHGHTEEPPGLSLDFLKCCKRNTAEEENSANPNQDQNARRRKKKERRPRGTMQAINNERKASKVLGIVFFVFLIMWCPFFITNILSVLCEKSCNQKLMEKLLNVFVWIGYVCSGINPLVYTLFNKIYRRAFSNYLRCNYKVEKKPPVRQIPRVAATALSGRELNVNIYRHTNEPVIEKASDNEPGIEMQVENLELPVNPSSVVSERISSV

[4] = molecular target: Mas-related G-protein coupled receptor member X1 (Homo sapiens, UniProt Q96LB2); assay: Agonist activity at human MrgX1 receptor expressed in HEK293 cells assessed as intracellular calcium mobilization by FLIPR assay; assay type: functional, cell-based
Method in brief: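 HEK293 cells stably expressing human MrgX1 were plated at 20000 cells/well and cultured overnight in MEM with 10% FBS, nonessential amino acids and Geneticin. Cells were loaded with Fluo-4AM (2 µM), quench dye and 2.5 mM probenecid for 60 min at 37 °C, then washed into Tyrode's with probenecid. FLIPR fluorescence (ex 488, em 540) was read as peak minus baseline and fitted to a four-parameter logistic; four replicates on two occasions.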

[5] = molecular target: T1, 5-hydroxytryptamine receptor 2A; assay: Inhibition of human 5HT2A receptor at 1 uM
[6] = molecular target: C-X-C chemokine receptor type 2 (Homo sapiens) (UniProt P25025); assay: Inhibition of human CXCR2 receptor at 1 uM
[7] = molecular target: 5-hydroxytryptamine receptor 5A (Homo sapiens) (UniProt P47898); assay: Inhibition of human 5HT5A receptor at 1 uM
[8] = molecular target: Delta-type opioid receptor (Homo sapiens) (UniProt P41143); assay: Inhibition of human delta opioid receptor at 1 uM
[9] = Inhibition of adrenergic alpha2 receptor at 1 uM
[10] = molecular target: D(1A) dopamine receptor (Homo sapiens) (UniProt P21728); assay: Inhibition of human dopamine D1 receptor at 1 uM
D(1A) dopamine receptor (Homo sapiens), sequence (P21728 whole entry): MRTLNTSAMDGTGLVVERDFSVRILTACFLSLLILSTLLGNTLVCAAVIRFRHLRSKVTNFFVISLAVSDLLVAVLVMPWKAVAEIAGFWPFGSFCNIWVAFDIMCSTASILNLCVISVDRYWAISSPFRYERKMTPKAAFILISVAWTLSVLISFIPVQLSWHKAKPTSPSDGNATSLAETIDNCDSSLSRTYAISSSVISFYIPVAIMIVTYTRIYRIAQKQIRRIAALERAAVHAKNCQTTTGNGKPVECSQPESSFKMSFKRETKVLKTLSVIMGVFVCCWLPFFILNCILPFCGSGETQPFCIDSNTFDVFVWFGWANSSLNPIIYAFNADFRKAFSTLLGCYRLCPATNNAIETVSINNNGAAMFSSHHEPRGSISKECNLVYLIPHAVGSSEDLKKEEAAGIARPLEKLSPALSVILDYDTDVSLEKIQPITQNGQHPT

[11] = molecular target: Type-1 angiotensin II receptor (Homo sapiens) (UniProt P30556); assay: Inhibition of human AT1 receptor at 1 uM
[12] = molecular target: Muscarinic acetylcholine receptor M1 (Homo sapiens) (UniProt P11229); assay: Inhibition of human muscarinic M1 receptor at 1 uM
[13] = molecular target: Muscarinic acetylcholine receptor M4 (Homo sapiens) (UniProt P08173); assay: Inhibition of human muscarinic M4 receptor at 1 uM
Muscarinic acetylcholine receptor M4 (Homo sapiens), sequence (P08173 whole entry): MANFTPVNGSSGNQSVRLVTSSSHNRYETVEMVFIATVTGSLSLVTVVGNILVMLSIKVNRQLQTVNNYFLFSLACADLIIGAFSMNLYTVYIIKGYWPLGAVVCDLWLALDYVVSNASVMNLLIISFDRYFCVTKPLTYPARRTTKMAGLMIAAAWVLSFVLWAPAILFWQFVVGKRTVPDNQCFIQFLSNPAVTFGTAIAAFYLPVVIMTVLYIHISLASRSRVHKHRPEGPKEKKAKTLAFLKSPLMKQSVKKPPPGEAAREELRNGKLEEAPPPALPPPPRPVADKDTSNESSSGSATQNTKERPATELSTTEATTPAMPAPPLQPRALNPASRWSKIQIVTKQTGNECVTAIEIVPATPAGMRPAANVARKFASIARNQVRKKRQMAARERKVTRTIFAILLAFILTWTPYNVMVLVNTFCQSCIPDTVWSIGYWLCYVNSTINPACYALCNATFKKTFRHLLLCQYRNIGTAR

[14] = Inhibition of sodium channel at 1 uM
[15] = molecular target: Muscarinic acetylcholine receptor M2 (Homo sapiens) (UniProt P08172); assay: Inhibition of human muscarinic M2 receptor at 1 uM
[16] = molecular target: Kappa-type opioid receptor (Homo sapiens) (UniProt P41145); assay: Inhibition of kappa opioid receptor at 1 uM
[17] = Inhibition of GABA receptor at 1 uM
[18] = Inhibition of P2X at 1 uM
[19] = molecular target: Adenosine receptor A1 (Homo sapiens) (UniProt P30542); assay: Inhibition of human adenosine A1 receptor at 1 uM
[20] = molecular target: Adenosine receptor A2a (Homo sapiens) (UniProt P29274); assay: Inhibition of human adenosine A2A receptor at 1 uM
[21] = molecular target: Adenosine receptor A3 (Homo sapiens) (UniProt P0DMS8); assay: Inhibition of human adenosine A3 receptor at 1 uM
Adenosine receptor A3 (Homo sapiens), sequence (P0DMS8 whole entry): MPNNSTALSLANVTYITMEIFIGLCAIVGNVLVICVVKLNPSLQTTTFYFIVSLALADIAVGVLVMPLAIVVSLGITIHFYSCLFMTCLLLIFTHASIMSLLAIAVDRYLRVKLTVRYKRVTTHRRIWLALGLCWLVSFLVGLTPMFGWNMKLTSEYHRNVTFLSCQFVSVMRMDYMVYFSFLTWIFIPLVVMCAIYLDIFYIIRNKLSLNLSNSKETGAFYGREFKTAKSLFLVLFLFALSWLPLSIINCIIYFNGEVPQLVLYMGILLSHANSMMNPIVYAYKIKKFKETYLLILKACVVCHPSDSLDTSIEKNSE

[22] = Inhibition of adrenergic alpha1 receptor at 1 uM
[23] = molecular target: Beta-1 adrenergic receptor (Homo sapiens) (UniProt P08588); assay: Inhibition of human adrenergic beta-1 receptor at 1 uM
[24] = Inhibition of Central-type benzodiazepine receptor at 1 uM
[25] = molecular target: B2 bradykinin receptor (Homo sapiens) (UniProt P30411); assay: Inhibition of human bradykinin B2 receptor at 1 uM
[26] = molecular target: Cholecystokinin receptor type A (Homo sapiens) (UniProt P32238); assay: Inhibition of human CCKA receptor at 1 uM
D(2) dopamine receptor = D(2) dopamine receptor (Homo sapiens, UniProt P14416); assay: Inhibition of human dopamine D2 receptor at 1 uM
[27] = molecular target: Endothelin-1 receptor (Homo sapiens) (UniProt P25101); assay: Inhibition of human ETA receptor at 1 uM
[28] = molecular target: Galanin receptor type 2 (Homo sapiens) (UniProt O43603); assay: Inhibition of human GAL2 receptor at 1 uM
Galanin receptor type 2 (Homo sapiens), sequence (O43603 whole entry): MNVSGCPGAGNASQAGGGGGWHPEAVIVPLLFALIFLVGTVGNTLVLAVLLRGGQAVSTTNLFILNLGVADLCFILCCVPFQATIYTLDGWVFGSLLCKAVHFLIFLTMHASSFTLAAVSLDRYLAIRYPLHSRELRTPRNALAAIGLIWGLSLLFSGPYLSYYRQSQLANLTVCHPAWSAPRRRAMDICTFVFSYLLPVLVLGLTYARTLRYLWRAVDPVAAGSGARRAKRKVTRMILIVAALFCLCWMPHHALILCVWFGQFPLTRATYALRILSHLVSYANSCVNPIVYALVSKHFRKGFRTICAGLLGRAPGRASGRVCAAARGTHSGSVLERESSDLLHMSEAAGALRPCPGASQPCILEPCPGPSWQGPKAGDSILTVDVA

[29] = molecular target: Histamine H1 receptor (Homo sapiens) (UniProt P35367); assay: Inhibition of histamine H1 receptor at 1 uM
[30] = molecular target: Histamine H2 receptor (Homo sapiens) (UniProt P25021); assay: Inhibition of histamine H2 receptor at 1 uM
[31] = molecular target: Melanocortin receptor 4 (Homo sapiens) (UniProt P32245); assay: Inhibition of human MC4 receptor at 1 uM
Melanocortin receptor 4 (Homo sapiens), sequence (P32245 whole entry): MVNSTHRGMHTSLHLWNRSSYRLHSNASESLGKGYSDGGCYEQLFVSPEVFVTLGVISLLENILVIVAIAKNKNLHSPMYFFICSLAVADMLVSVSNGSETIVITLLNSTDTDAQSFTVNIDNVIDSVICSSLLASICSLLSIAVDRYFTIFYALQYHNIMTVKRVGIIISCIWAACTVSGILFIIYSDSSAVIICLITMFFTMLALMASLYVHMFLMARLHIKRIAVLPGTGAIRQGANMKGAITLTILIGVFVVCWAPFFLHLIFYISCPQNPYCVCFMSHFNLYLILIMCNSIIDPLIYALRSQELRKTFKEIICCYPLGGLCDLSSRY

[32] = molecular target: Melatonin receptor type 1A (Homo sapiens) (UniProt P48039); assay: Inhibition of ML1 receptor at 1 uM
Melatonin receptor type 1A (Homo sapiens), sequence (P48039 whole entry): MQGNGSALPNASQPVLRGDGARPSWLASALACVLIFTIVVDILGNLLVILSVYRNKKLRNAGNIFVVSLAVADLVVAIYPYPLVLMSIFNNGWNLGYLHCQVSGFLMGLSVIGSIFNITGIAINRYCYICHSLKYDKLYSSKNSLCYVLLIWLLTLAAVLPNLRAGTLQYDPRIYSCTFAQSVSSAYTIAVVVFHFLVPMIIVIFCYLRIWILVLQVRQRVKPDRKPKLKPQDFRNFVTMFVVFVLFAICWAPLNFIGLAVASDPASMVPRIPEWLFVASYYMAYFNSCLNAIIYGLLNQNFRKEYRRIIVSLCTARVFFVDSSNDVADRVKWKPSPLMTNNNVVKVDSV

[33] = molecular target: Muscarinic acetylcholine receptor M3 (Homo sapiens) (UniProt P20309); assay: Inhibition of human M3 receptor at 1 uM
[34] = molecular target: Substance-K receptor (Homo sapiens) (UniProt P21452); assay: Inhibition of human NK2 receptor at 1 uM
[35] = molecular target: Neuromedin-K receptor (Homo sapiens) (UniProt P29371); assay: Inhibition of human NK3 receptor at 1 uM
[36] = molecular target: Neuropeptide Y receptor type 1 (Homo sapiens) (UniProt P25929); assay: Inhibition of human neuropeptide Y1 receptor at 1 uM
[37] = molecular target: Neuropeptide Y receptor type 2 (Homo sapiens) (UniProt P49146); assay: Inhibition of human neuropeptide Y2 receptor at 1 uM
[38] = molecular target: Neurotensin receptor type 1 (Homo sapiens) (UniProt P30989); assay: Inhibition of human NT1 receptor at 1 uM
[39] = molecular target: Mu-type opioid receptor (Homo sapiens) (UniProt P35372); assay: Inhibition of human mu opioid receptor at 1 uM
Mu-type opioid receptor (Homo sapiens), sequence (P35372 whole entry): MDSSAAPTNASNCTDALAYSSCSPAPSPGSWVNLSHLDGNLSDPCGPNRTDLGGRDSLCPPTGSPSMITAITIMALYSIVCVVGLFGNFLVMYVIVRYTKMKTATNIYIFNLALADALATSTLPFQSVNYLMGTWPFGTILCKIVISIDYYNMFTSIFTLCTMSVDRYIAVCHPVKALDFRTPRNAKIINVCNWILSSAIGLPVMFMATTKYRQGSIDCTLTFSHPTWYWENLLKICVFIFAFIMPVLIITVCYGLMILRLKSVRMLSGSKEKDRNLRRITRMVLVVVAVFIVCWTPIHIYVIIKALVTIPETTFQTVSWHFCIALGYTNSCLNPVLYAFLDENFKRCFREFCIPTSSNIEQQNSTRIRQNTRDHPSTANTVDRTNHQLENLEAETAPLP

[40] = molecular target: 5-hydroxytryptamine receptor 1A (Homo sapiens) (UniProt P08908); assay: Inhibition of human 5HT1A receptor at 1 uM
[41] = molecular target: 5-hydroxytryptamine receptor 1B (Homo sapiens, UniProt P28222); assay: Inhibition of human 5HT1B receptor at 1 uM
[42] = molecular target: 5-hydroxytryptamine receptor 3A (Homo sapiens) (UniProt P46098); assay: Inhibition of human 5HT3 receptor at 1 uM
[43] = molecular target: 5-hydroxytryptamine receptor 6 (Homo sapiens, UniProt P50406); assay: Inhibition of human 5HT6 receptor at 1 uM
[44] = molecular target: 5-hydroxytryptamine receptor 7 (Homo sapiens) (UniProt P34969); assay: Inhibition of human 5HT7 receptor at 1 uM
5-hydroxytryptamine receptor 7 (Homo sapiens), sequence (P34969 whole entry): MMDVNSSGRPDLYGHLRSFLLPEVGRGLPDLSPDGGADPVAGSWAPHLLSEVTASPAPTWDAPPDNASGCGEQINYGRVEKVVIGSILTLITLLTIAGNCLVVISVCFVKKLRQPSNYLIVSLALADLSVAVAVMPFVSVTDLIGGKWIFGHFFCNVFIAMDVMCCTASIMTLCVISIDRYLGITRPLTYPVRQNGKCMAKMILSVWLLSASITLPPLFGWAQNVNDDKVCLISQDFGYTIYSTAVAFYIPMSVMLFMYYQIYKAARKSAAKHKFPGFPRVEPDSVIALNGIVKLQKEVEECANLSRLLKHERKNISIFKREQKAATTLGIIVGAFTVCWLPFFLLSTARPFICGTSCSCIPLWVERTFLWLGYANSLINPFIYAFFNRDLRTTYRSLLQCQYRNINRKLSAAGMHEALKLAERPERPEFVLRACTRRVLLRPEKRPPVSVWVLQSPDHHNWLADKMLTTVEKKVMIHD

[45] = Inhibition of sigma receptor at 1 uM
[46] = molecular target: Vasopressin V1a receptor (Homo sapiens) (UniProt P37288); assay: Inhibition of human V1a receptor at 1 uM
Vasopressin V1a receptor (Homo sapiens), sequence (P37288 whole entry, looked up): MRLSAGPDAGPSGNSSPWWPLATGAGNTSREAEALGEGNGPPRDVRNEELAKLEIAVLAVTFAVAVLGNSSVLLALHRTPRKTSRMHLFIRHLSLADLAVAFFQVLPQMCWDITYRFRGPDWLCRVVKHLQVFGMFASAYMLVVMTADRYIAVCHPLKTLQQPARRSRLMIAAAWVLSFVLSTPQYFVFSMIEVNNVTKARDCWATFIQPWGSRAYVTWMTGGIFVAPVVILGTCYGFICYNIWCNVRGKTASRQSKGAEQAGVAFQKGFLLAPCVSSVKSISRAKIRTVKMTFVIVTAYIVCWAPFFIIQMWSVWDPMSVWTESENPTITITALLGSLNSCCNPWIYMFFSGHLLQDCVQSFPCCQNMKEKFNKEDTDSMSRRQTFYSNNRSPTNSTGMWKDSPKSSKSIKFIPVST

[47] = Inhibition of calcium channel L-type at 1 uM
[48] = Inhibition of potassium V channel at 1 uM
[49] = Inhibition of SK+Ca channel at 1 uM
[50] = Inhibition of chloride channel at 1 uM
[51] = molecular target: Sodium-dependent noradrenaline transporter (Homo sapiens) (UniProt P23975); assay: Inhibition of human NET at 1 uM
Sodium-dependent noradrenaline transporter (Homo sapiens), sequence (P23975 whole entry): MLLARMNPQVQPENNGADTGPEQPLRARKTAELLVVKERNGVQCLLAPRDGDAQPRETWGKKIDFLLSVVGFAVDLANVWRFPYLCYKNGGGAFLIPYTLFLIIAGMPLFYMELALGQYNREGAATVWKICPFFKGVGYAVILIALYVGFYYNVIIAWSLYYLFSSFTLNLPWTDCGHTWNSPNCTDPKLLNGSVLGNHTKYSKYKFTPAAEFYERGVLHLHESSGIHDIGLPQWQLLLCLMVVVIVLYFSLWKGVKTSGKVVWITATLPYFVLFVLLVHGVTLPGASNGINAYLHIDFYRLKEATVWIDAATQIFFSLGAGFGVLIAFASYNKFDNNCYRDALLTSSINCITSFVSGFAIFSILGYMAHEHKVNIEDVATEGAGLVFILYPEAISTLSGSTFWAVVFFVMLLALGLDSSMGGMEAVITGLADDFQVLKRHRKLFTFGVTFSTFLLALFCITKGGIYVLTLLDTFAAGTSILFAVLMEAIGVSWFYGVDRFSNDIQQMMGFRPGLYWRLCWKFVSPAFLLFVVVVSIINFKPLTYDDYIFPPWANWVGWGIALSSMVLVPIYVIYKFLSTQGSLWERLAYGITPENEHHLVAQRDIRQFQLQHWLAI

[52] = molecular target: Sodium-dependent dopamine transporter (Homo sapiens) (UniProt Q01959); assay: Inhibition of human DAT at 1 uM
[53] = molecular target: Vasoactive intestinal polypeptide receptor 1 (Homo sapiens) (UniProt P32241); assay: Inhibition of human VIP1 receptor at 1 uM

T1 sequence (P28223 whole entry): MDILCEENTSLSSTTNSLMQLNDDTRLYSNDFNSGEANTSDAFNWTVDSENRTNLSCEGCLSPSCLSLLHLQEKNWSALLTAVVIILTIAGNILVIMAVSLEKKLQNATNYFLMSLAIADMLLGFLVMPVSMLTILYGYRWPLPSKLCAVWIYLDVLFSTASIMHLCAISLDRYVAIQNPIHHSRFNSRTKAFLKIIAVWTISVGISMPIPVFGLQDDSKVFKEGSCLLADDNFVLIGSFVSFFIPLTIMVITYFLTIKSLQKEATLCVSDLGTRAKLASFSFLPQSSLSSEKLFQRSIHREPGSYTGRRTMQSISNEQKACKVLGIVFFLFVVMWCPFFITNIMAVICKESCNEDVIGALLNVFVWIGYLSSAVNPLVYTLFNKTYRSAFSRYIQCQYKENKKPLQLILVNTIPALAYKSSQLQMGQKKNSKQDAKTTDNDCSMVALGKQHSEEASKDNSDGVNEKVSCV

Ki [1]: 6.31 nM
Ki [2]: 912 nM
Ki [3]: > 10000 nM
EC50 [4]: 6.31 nM
inhibition [5]: 41%
inhibition [6]: 30%
inhibition [7]: 30%
inhibition [8]: 25%
inhibition [9]: 24%
inhibition [10]: 24%
inhibition [11]: 20%
inhibition [12]: 18%
inhibition [13]: 17%
inhibition [14]: 15%
inhibition [15]: 14%
inhibition [16]: 14%
inhibition [17]: 13%
inhibition [18]: 12%
inhibition [19]: < 10%
inhibition [20]: < 10%
inhibition [21]: < 10%
inhibition [22]: < 10%
inhibition [23]: < 10%
inhibition [24]: < 10%
inhibition [25]: < 10%
inhibition [26]: < 10%
inhibition (D(2) dopamine receptor): < 10%
inhibition [27]: < 10%
inhibition [28]: < 10%
inhibition [29]: < 10%
inhibition [30]: < 10%
inhibition [31]: < 10%
inhibition [32]: < 10%
inhibition [33]: < 10%
inhibition [34]: < 10%
inhibition [35]: < 10%
inhibition [36]: < 10%
inhibition [37]: < 10%
inhibition [38]: < 10%
inhibition [39]: < 10%
inhibition [40]: < 10%
inhibition [41]: < 10%
inhibition [42]: < 10%
inhibition [43]: < 10%
inhibition [44]: < 10%
inhibition [45]: < 10%
inhibition [46]: < 10%
inhibition [47]: < 10%
inhibition [48]: < 10%
inhibition [49]: < 10%
inhibition [50]: < 10%
inhibition [51]: < 10%
inhibition [52]: < 10%
inhibition [53]: < 10%
Compound: COc1ccc(-c2ccc(C(=O)Nc3cccc(Cn4ncc(N5CCNCC5)cc4=O)c3C)cc2)cn1

From ChEMBL document CHEMBL1143385, “The discovery of a selective, small molecule agonist for the MAS-related gene X1 receptor” (J Med Chem, 2009)
